# Calls of active or inactive are those of the source. No cut-off for these calls is given here.
# Columns and labels:
# Mus musculus [1] = organism: Mus musculus; test: Mortality rate in mice in high dose; type: functional
# How it was run: (§1)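 Male B6D2F1 mice given compound daily by gavage in corn oil at the stated dose levels, with corn oil vehicle controls. Deaths counted as animals found dead or sacrificed moribund, with day(s) of death recorded. Heteroarotinoid groups ran to day 65 and low-dose reference groups to day 25.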
# Mus musculus [2] = organism: Mus musculus; test: Effect of compound on serum triglycerides levels in mice at mid dose 2 on day 36; type: functional
# How it was run: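 Male B6D2F1 mice were gavaged daily with compound in corn oil at low, mid 1, mid 2 or high dose. Serum triglycerides and circulating white blood cells were measured on the stated day (8, 29, 36, 65). Values are group mean ± SD expressed as % relative to corn-oil vehicle, with significance at p ≤ 0.05.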
# Mus musculus [3] = organism: Mus musculus; test: Enlarged lymph in gross pathological observations in mice with hypervitaminosis A at mid dose 2 with gross observations/total number of mice in group; 1/16; type: functional, organism-based
# Mus musculus [4] = organism: Mus musculus; test: Fracture incidence in mouse at high dose; 3/8
# Mus musculus [5] = organism: Mus musculus; test: Mortality rate in mice in mid dose 2; type: functional; how it was run: as §1
# Mus musculus [6] = organism: Mus musculus; test: Alopecia in mice observed at high dose with Hypervitaminosis; 4/16; type: functional, organism-based
# Mus musculus [7] = test: Enlarged lymph in gross pathological observations with hypervitaminosis A in mice at 0.01 mg/kg/day dose with gross observations/total number of animals in group; 6/8; type: functional, organism-based
# Mus musculus [8] = test: Effect of compound on Spleen to body weight ratios in mice at 0.05 mg/kg/day dose; measured on day 25
# Mus musculus [9] = test: Fracture incidents in mouse at 0.4 mg/kg/day; 3/12
# Mus musculus [10] = test: Effect of compound on Spleen to body weight ratios in mice at 0.4 mg/kg/day dose on day 65; dead by day 65; type: functional, organism-based
# How it was run: (§2)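 Male B6D2F1 mice dosed daily by gavage with compound in corn oil; vehicle 1 (corn oil) controls run to termination on day 65. Low, mid 1, mid 2 and high dose groups, with dosage increases partway through the study. Organ-to-body weight ratios (×1000) taken at necropsy on day 65, reported as mean ± SD for 4 to 8 animals and as % difference from vehicle.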
# Mus musculus [11] = test: Enlarged lymph in gross pathological observations with hypervitaminosis A in mice at 0.05 mg/kg/day dose with gross observations/total number of animals in group; 8/8; type: functional, organism-based
# Mus musculus [12] = test: Effects of retinoids on thymus to body weight ratios in mice at 0.01 mg/kg/day dose
# Mus musculus [13] = test: Effect of compound on thymus to body weight ratios in mice at 0.4 mg/kg/day dose; all the animals died by day 65; type: functional, organism-based
# How it was run: (§3)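 Male B6D2F1 mice were dosed daily by gavage in corn oil, with TTNPB given at 0.1–0.8 or 0.01/0.05 mg/kg/day. Thymus-to-body weight ratio (×1000) was taken at necropsy on day 65 against vehicle 1, or on day 25 for the 0.01/0.05 groups against vehicle 2. Mean ± SD of 4–8 animals, reported as % difference from vehicle.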
# Mus musculus [14] = test: Fracture incidents in mouse at 0.2 mg/kg/day; 3/8
# [15] = Mortality rate in mice at 0.4 mg/kg/day; range (8-19); type: ADME, organism-based; conditions: mouse, in vivo; how it was run: as §1
# Mus musculus [16] = test: Average number of fractures per mouse at 0.8 mg/kg/day
# Mus musculus [17] = test: Fracture incidents in mouse at 0.1 mg/kg/day
# Mus musculus [18] = test: Effect of compound on Spleen to body weight ratios in mice at 0.1 mg/kg/day dose on day 65; dead by day 65; type: functional, organism-based; how it was run: as §2
# Mus musculus [19] = test: Enlarged lymph in gross pathological observations with hypervitaminosis A at 0.1 mg/kg/day dose with gross observations/total number of animals in group'' 16/16; type: functional, organism-based
# Mus musculus [20] = test: Effect of compound on thymus to body weight ratios in mice at 0.8 mg/kg/day dose; all the animals died by day 65; type: functional, organism-based; how it was run: as §3
# [21] = Mortality rate in mice at 0.01 mg/kg/day; type: ADME, organism-based; conditions: mouse, in vivo; how it was run: as §1
# Mus musculus [22] = test: Approximate day to determine 10% weight loss in mice at 0.05 mg/kg/day; type: functional
# How it was run: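 Male B6D2F1 mice dosed daily by gavage in corn oil; body weights followed to termination (day 65, or day 25 for TTNPB 0.01/0.05 mg/kg/day groups) and compared with the matching vehicle group. Value is approximate day of onset of 10% body weight reduction versus vehicle.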
# Mus musculus [23] = test: Effect of compound on right testicle to body weight ratios in mice at 0.05 mg/kg/day dose; all the animals died by day 65; type: functional, organism-based
# Mus musculus [24] = test: Alopecia observed at 0.05 mg/kg/day dose in mice with hypervitaminosis; 8/8; type: functional, organism-based
# Mus musculus [25] = test: Skin scaling at 0.01 mg/kg/day in mice with hypervitaminosis; 4/8; type: functional, organism-based
# Mus musculus [26] = test: Effect of compound on right testicle to body weight ratios in mice at 0.05 mg/kg/day dose on day 25; dead on day 65; type: functional, organism-based
# Mus musculus [27] = test: Effect of compound on adrenal to body weight ratios in mice at 0.1 mg/kg/day dose; all the animals died by day 65; type: functional, organism-based
# Mus musculus [28] = test: Enlarged spleen in Enlarged spleen in Gross pathological observations with hypervitaminosis A in mice at 0.2 mg/kg/day dose with gross observations/total number of animals in group; 0/16; type: functional, organism-based
# Mus musculus [29] = test: Effect of compound on right testicle to body weight ratios in mice at 0.1 mg/kg/day dose; all the animals died by day 65; type: functional, organism-based
# Mus musculus [30] = organism: Mus musculus; test: Compound toxicity determined by total dose to termination (day 25/65) in mid dose 1; type: functional
# How it was run: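 Male B6D2F1 mice given daily oral gavage in corn oil; dosages increased during the study (day 30 or day 51 depending on compound). Cumulative dose in mg/kg administered up to termination (day 65, or day 25 for TTNPB 0.01/0.05 mg/kg/day groups).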
# Mus musculus [31] = organism: Mus musculus; test: Compound toxicity determined by total dose to termination (day 25/65) in mid dose 2; type: functional
# Mus musculus [32] = organism: Mus musculus; test: Enlarged spleen in Gross pathological observations in mice with hypervitaminosis A at mid dose 1 with gross observations/total number of mice in group; 5/16; type: functional, organism-based
# Mus musculus [33] = organism: Mus musculus; test: Enlarged lymph in gross pathological observations in mice with hypervitaminosis A in mice at high dose with gross observations/total number of mice in group; 8/16; type: functional, organism-based
# Mus musculus [34] = organism: Mus musculus; test: Effect of compound on serum Alkaline phosphatase levels in mice at mid dose 2 on day 29; type: functional
# How it was run: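 Male B6D2F1 mice dosed daily by oral gavage in corn oil at low, mid 1, mid 2 or high dose. Blood sampled on set days (8, 29, 36, 65) for clinical chemistry, serum alkaline phosphatase and triglycerides. Group mean ± SD reported as % relative to vehicle 1; significance p < 0.05 versus corn oil vehicle.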
# Mus musculus [35] = organism: Mus musculus; test: Alopecia in mice observed at mid dose 1 with Hypervitaminosis; 1/16; type: functional, organism-based
# Mus musculus [36] = organism: Mus musculus; test: Alopecia in mice observed at high dose with Hypervitaminosis; 1/16; type: functional, organism-based
# Mus musculus [37] = organism: Mus musculus; test: Fracture incidence in mouse at mid dose 2; 0/8
# Mus musculus [38] = organism: Mus musculus; test: Average number of fractures per mouse at lmid dose 1
smiles,measurement,setting,value
CC(/C=C/C=C(\C)c1ccc2c(c1)C(C)(C)CCO2)=C\C(=O)O,Mortality,Mus musculus [1],0 day of death
same,Activity,Mus musculus [2],195.9
same,Activity,Mus musculus [3],inactive
same,Activity,Mus musculus [4],Weak activity
same,Mortality,Mus musculus [5],0 day of death
same,Activity,Mus musculus [6],Weak activity
C/C(=C\c1ccc(C(=O)O)cc1)c1ccc2c(c1)C(C)(C)CCC2(C)C,Activity,Mus musculus [7],Active
same,Activity,Mus musculus [8],Toxic
same,Activity,Mus musculus [9],Weak activity
same,Activity,Mus musculus [10],Toxic
same,Activity,Mus musculus [11],Active
same,Activity,Mus musculus [12],Toxic
same,Activity,Mus musculus [13],Toxic
same,Activity,Mus musculus [14],Weak activity
same,Mortality,[15],14 day of death
same,Activity,Mus musculus [16],0
same,Activity,Mus musculus [17],5.7
same,Activity,Mus musculus [18],Toxic
same,Activity,Mus musculus [19],Active
same,Activity,Mus musculus [20],Toxic
same,Mortality,[21],0 day of death
same,Activity,Mus musculus [22],8
same,Activity,Mus musculus [23],Toxic
same,Activity,Mus musculus [24],Active
same,Activity,Mus musculus [25],Weak activity
same,Activity,Mus musculus [26],Toxic
same,Activity,Mus musculus [27],Toxic
same,Activity,Mus musculus [28],inactive
same,Activity,Mus musculus [29],Toxic
C/C(=C\c1ccc(C(=O)O)cc1)c1ccc2c(c1)C(C)(C)CCO2,Total dose,Mus musculus [30],294.2 mg/kg
same,Total dose,Mus musculus [31],588.4 mg/kg
same,Activity,Mus musculus [32],Weak activity
same,Activity,Mus musculus [33],Weak activity
same,Activity,Mus musculus [34],106.3
CC(/C=C/C=C(\C)c1ccc2c(c1)C(C)(C)CCS2)=C\C(=O)O,Activity,Mus musculus [35],inactive
same,Activity,Mus musculus [36],inactive
same,Activity,Mus musculus [37],inactive
same,Activity,Mus musculus [38],0

# From ChEMBL document CHEMBL1130202, “Biologically active heteroarotinoids exhibiting anticancer activity and decreased toxicity” (J Med Chem, 1997)
